Assay results: publication PMC11770135 (Journal of Pesticide Science, 2024)

Columns and labels:
[1] = system: respiratory complexes I, III, and IV (NADH oxidase activity); experiment: NADH oxidase activity; format: biochemical, housefly (Musca domestica); conditions: housefly mitochondria; compound added during NADH oxidation at final 40 nM
Outline: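 Housefly crude mitochondria were prepared by homogenizing in 250 mM sucrose, 5.0 mM EDTA, 10 mM Tris-HCl (pH 7.5), then differential centrifugation, and permeabilized by freeze-thawing. Protein was 30 µg/mL in 150 mM KCl, 2.5 mM MgCl₂, 30 mM KPi (pH 7.4) at 30°C. The reaction was started with 150 µM NADH, and NADH oxidation was followed at 340 nm.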

[2] = system: cytochrome b hemes of complex III; experiment: Reduction of cytochrome b hemes in housefly mitochondria; format: biochemical, housefly (Musca domestica); conditions: myxothiazol 8 µM with FloMet 5 µM or antimycin A 2 µM
Outline: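 Housefly mitochondria at 0.8 mg/mL were held in 150 mM KCl, 2.5 mM MgCl₂, 1 µM rotenone, 0.2 µM SF6847, 2.0 mM KCN and 30 mM KPi (pH 7.4) at 30°C, and equilibrated with inhibitor(s) for 4 min. Reduction was started with succinate and recorded in dual-wavelength mode. Full reduction was set with excess sodium dithionite.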

[3] = target: T1, Qi site of complex III (Lucilia sericata, UniProt A7DT80); experiment: MS-based competition binding, Qi site; parameters: species or system green bottle fly (Lucilia sericata); conditions: reporter ligand FloMet 15 nM; two independent experiments
T1 sequence (A7DT80 1-378): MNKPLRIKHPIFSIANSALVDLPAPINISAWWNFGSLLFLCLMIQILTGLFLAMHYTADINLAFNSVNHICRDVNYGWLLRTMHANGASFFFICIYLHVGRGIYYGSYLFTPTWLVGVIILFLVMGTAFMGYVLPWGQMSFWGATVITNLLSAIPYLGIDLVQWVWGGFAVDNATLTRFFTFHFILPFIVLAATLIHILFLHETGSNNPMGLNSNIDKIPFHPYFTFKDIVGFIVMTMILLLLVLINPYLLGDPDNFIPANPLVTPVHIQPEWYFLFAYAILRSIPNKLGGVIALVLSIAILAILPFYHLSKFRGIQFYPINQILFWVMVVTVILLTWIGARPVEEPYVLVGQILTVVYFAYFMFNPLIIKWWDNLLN
Outline: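 20–40 µg particles were incubated with reporter and competitor for 1 hr at room temperature in 50 mM Tris-HCl, 120 mM NaCl, 0.1 mM EDTA (pH 7.4) with bacitracin and undecyl maltoside. Bound ligand was filtered, acetonitrile-extracted and quantified by LC-ESI-MS/MS. Ki came from a one-site LogKi fit.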

| SMILES | inhibition of NADH oxidase activity [1] | effect on reduction of cytochrome b hemes, in combination with myxothiazol [2] | displacement of FloMet bound to the Qi site [3] |
| --- | --- | --- | --- |
| CCc1nc2cc(C)c(Oc3ccc(OC(F)(F)F)cc3)cc2c(OC(=O)OC)c1C [FLO, 2-ethyl-3,7-dimethyl-6-[4-(trifluoromethoxy)phenoxy]quinolin-4-yl methyl carbonate] | almost no inhibition | – | – |
| CCCCCC[C@H]1C(=O)O[C@H](C)[C@H](NC(=O)c2cccc(NC=O)c2O)C(=O)O[C@@H](C)[C@@H]1OC(=O)CC(C)C [antimycin A] | – | suppression of the reduction of b hemes | displaced FloMet at low nano molar range |
